{"source": "ChEMBL document CHEMBL4513216", "about": "“Probing the Open Global Health Chemical Diversity Library for Multistage-Active Starting Points for Next-Generation Antimalarials” (ACS Infect Dis, 2020)", "assay": "Toxicity liver stage against HepG2, at 10uM", "assay_type": "cell-based", "set-up": "test concentration 10 uM, cell line HepG2-A16-CD81EGFP", "conditions": "human, HepG2-A16-CD81EGFP cells; read-out: INHIBITION", "method_in_brief": "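Uninfected HepG2-A16-CD81EGFP cells, 3 × 10^3 per well, 1536-well, plated on prespotted compound at 10 μM final, parasite-free screening media added to match infected plates; puromycin 10 μM positive, DMSO 0.5% negative; run in parallel with 48 h PbLuc assay at 37 °C, 5% CO2; viability by CellTiter-Glo luminescence, normalized to controls.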", "data": [{"smiles": "CC(C)N1CCC(N2CCCC(C(=O)NCC3(C)COC3)C2)CC1", "note": "(stereo not given)", "values": [{"measurement": "cytotoxicity at 10 µM", "result": -5.62, "unit": "%"}]}, {"smiles": "Cc1ccccc1C(C(=O)N(C)CCc1cnn(C)c1)N(C)C", "note": "(stereo not given)", "values": [{"measurement": "cytotoxicity at 10 µM", "result": -3.57, "unit": "%"}]}, {"smiles": "COCCC1CCCCN1Cc1nc(C2CC2)no1", "note": "(stereo not given)", "values": [{"measurement": "cytotoxicity at 10 µM", "result": 8.53, "unit": "%"}]}, {"smiles": "CC(C)[C@H]1CN(S(C)(=O)=O)C[C@@H]1NC(=O)c1ccnc(N)c1", "values": [{"measurement": "cytotoxicity at 10 µM", "result": 8, "unit": "%"}]}, {"smiles": "Cc1ccc(CN2CC3(CCN(C(=O)C4CC4)CC3)CC2C(=O)O)o1", "note": "(stereo not given)", "values": [{"measurement": "cytotoxicity at 10 µM", "result": 1.52, "unit": "%"}]}, {"smiles": "CCOc1ccc(OCc2nccc(-c3cc(C(=O)O)ccn3)n2)cc1", "values": [{"measurement": "cytotoxicity at 10 µM", "result": -11.8, "unit": "%"}]}, {"smiles": "Cc1cccc2ncn(C(C)Cn3cccn3)c(=O)c12", "note": "(stereo not given)", "values": [{"measurement": "cytotoxicity at 10 µM", "result": -4.4, "unit": "%"}]}, {"smiles": "O=C(c1cccnc1O)N1CCOC(Cc2cccc(C(F)(F)F)c2)C1", "note": "(stereo not given)", "values": [{"measurement": "cytotoxicity at 10 µM", "result": 2.26, "unit": "%"}]}, {"smiles": "CC(C)c1cc(=O)[nH]c(-c2ccccc2CN2CCCC2C)n1", "note": "(stereo not given)", "values": [{"measurement": "cytotoxicity at 10 µM", "result": 10.4, "unit": "%"}]}, {"smiles": "O[C@@H]1CN(CC2=Cc3cc(Cl)ccc3OC2)CC[C@H]1N1CCCCCC1", "values": [{"measurement": "cytotoxicity at 10 µM", "result": 1.9, "unit": "%"}]}, {"smiles": "Cc1cc(C(=O)N2CCc3[nH]cnc3C2C(=O)O)c(-c2ccccc2)o1", "note": "(stereo not given)", "values": [{"measurement": "cytotoxicity at 10 µM", "result": -1.33, "unit": "%"}]}, {"smiles": "COc1cc2c(cc1-c1nc3c(cnn3C(C)C(C)C)[nH]1)OCO2", "note": "(stereo not given)", "values": [{"measurement": "cytotoxicity at 10 µM", "result": 8.61, "unit": "%"}]}, {"smiles": "CCC(Oc1ccc(N(C)S(C)(=O)=O)cc1)C(=O)NC", "note": "(stereo not given)", "values": [{"measurement": "cytotoxicity at 10 µM", "result": 0.0646, "unit": "%"}]}, {"smiles": "O=C(Cc1ccc(F)cc1)NCCNc1cc(N2CCCC2)ncn1", "values": [{"measurement": "cytotoxicity at 10 µM", "result": -8.37, "unit": "%"}]}, {"smiles": "C[C@@H]1CN(CC(C)(C)N2CCCCC2)C[C@@]1(O)C1CC1", "values": [{"measurement": "cytotoxicity at 10 µM", "result": -0.519, "unit": "%"}]}, {"smiles": "COc1ccc(C(C(=O)O)N2CCCN(C3CCCC3)CC2)cc1OC", "note": "(stereo not given)", "values": [{"measurement": "cytotoxicity at 10 µM", "result": 7.44, "unit": "%"}]}, {"smiles": "CCC(C)NC(=O)CCc1ccc(OCC(F)(F)F)c(OC)c1", "note": "(stereo not given)", "values": [{"measurement": "cytotoxicity at 10 µM", "result": -3.27, "unit": "%"}]}, {"smiles": "OCCn1nccc1C1CCN(CCOc2cccc(F)c2)CC1", "values": [{"measurement": "cytotoxicity at 10 µM", "result": -10.8, "unit": "%"}]}, {"smiles": "CCc1cnc(CN(C(C)=O)C2CCN(CCN3CCCCC3)C2)o1", "note": "(stereo not given)", "values": [{"measurement": "cytotoxicity at 10 µM", "result": -3.63, "unit": "%"}]}, {"smiles": "CCOc1ncccc1NC(=O)N1CCC(CN2CCOCC2)CC1", "values": [{"measurement": "cytotoxicity at 10 µM", "result": -13.6, "unit": "%"}]}, {"smiles": "CCS(=O)(=O)c1ccccc1N1CCC(N)CC1", "values": [{"measurement": "cytotoxicity at 10 µM", "result": 3.03, "unit": "%"}]}, {"smiles": "CN(Cc1noc(C2CC2)n1)C1CCN(CC(=O)N2CCOCC2)C1", "note": "(stereo not given)", "values": [{"measurement": "cytotoxicity at 10 µM", "result": -5.25, "unit": "%"}]}, {"smiles": "CCc1nc(C2CCCN2CCCS(N)(=O)=O)no1", "note": "(stereo not given)", "values": [{"measurement": "cytotoxicity at 10 µM", "result": -6.66, "unit": "%"}]}, {"smiles": "Cc1nc(CCNC(=O)NC(C)Cn2cccn2)cs1", "note": "(stereo not given)", "values": [{"measurement": "cytotoxicity at 10 µM", "result": -1.85, "unit": "%"}]}, {"smiles": "O=C1CC(N(C(=O)c2ccc(Cl)c(Cl)c2)C2CC2)C(=O)N1", "note": "(stereo not given)", "values": [{"measurement": "cytotoxicity at 10 µM", "result": 0.0791, "unit": "%"}]}, {"smiles": "CC(NC(=O)NCCn1ccnc1)c1ccc2c(c1)OCCO2", "note": "(stereo not given)", "values": [{"measurement": "cytotoxicity at 10 µM", "result": -9.44, "unit": "%"}]}, {"smiles": "O=C(CCc1cscn1)N1CCCC(n2cncn2)C1", "note": "(stereo not given)", "values": [{"measurement": "cytotoxicity at 10 µM", "result": -3.81, "unit": "%"}]}, {"smiles": "Cc1ccc(CNC(=O)CN2CCCC(Cn3cncn3)C2)cc1", "note": "(stereo not given)", "values": [{"measurement": "cytotoxicity at 10 µM", "result": -11.5, "unit": "%"}]}, {"smiles": "CC(C)C(=O)N(C)CC(=O)Nc1ccc(Br)cn1", "values": [{"measurement": "cytotoxicity at 10 µM", "result": -6.22, "unit": "%"}]}, {"smiles": "c1cnn(CC2CCCCN2Cc2nc(-c3ccoc3)no2)c1", "note": "(stereo not given)", "values": [{"measurement": "cytotoxicity at 10 µM", "result": -5.22, "unit": "%"}]}, {"smiles": "Cc1nc(C(=O)N2CCCC2c2noc(C3CC3)n2)c[nH]1", "note": "(stereo not given)", "values": [{"measurement": "cytotoxicity at 10 µM", "result": -7.06, "unit": "%"}]}, {"smiles": "Cc1cc(NC(=O)CCN2CCCC2Cn2cccn2)no1", "note": "(stereo not given)", "values": [{"measurement": "cytotoxicity at 10 µM", "result": -5.09, "unit": "%"}]}, {"smiles": "CC(NC(=O)Cn1cc(-c2ccccc2)cn1)C1CC1", "note": "(stereo not given)", "values": [{"measurement": "cytotoxicity at 10 µM", "result": 1.36, "unit": "%"}]}, {"smiles": "CN(c1cccnn1)C1CCN(C(=O)c2ccc3c(c2)COC3)CC1", "values": [{"measurement": "cytotoxicity at 10 µM", "result": -12, "unit": "%"}]}, {"smiles": "Cc1noc(CN2CCOC(CN(C)C)C2)n1", "note": "(stereo not given)", "values": [{"measurement": "cytotoxicity at 10 µM", "result": -6.61, "unit": "%"}]}, {"smiles": "CC(C)(C)c1n[nH]c(C2CN(C(=O)CCC3CC3)CCO2)n1", "note": "(stereo not given)", "values": [{"measurement": "cytotoxicity at 10 µM", "result": -12.7, "unit": "%"}]}, {"smiles": "O=C(CCCOCc1ccccc1)N1CCCC1c1ccccn1", "note": "(stereo not given)", "values": [{"measurement": "cytotoxicity at 10 µM", "result": -14.4, "unit": "%"}]}, {"smiles": "COCCOc1ccc(NC(=O)N(C)Cc2ccsc2)cn1", "values": [{"measurement": "cytotoxicity at 10 µM", "result": -2.81, "unit": "%"}]}, {"smiles": "O=C(NCC1CCSCC1)N(CCCO)C1CCc2ccccc21", "note": "(stereo not given)", "values": [{"measurement": "cytotoxicity at 10 µM", "result": 5.77, "unit": "%"}]}, {"smiles": "COc1ccc(CN(C)CC(=O)NC2(C)CCS(=O)(=O)C2)cc1F", "note": "(stereo not given)", "values": [{"measurement": "cytotoxicity at 10 µM", "result": 7.44, "unit": "%"}]}, {"smiles": "CN(c1ccc(F)c(F)c1)S(=O)(=O)c1cc(C(=O)O)cs1", "values": [{"measurement": "cytotoxicity at 10 µM", "result": -4.89, "unit": "%"}]}, {"smiles": "COc1ccc(C(C)NC(=O)Cn2ccc(=O)n(C)c2=O)cc1OC", "note": "(stereo not given)", "values": [{"measurement": "cytotoxicity at 10 µM", "result": -9.09, "unit": "%"}]}, {"smiles": "CCn1cnnc1C1CCN(C(=O)COCCc2ccccc2)CC1", "values": [{"measurement": "cytotoxicity at 10 µM", "result": 0.602, "unit": "%"}]}, {"smiles": "O=C(O)c1csc(S(=O)(=O)Nc2cccc(OC(F)F)c2)c1", "values": [{"measurement": "cytotoxicity at 10 µM", "result": -2.63, "unit": "%"}]}, {"smiles": "Cc1cc(C[C@@H]2COC[C@H]2NCc2ccc(Br)s2)on1", "values": [{"measurement": "cytotoxicity at 10 µM", "result": 3.6, "unit": "%"}]}, {"smiles": "CN(Cc1ccco1)Cc1cnc2n1CCN(S(C)(=O)=O)CC2", "values": [{"measurement": "cytotoxicity at 10 µM", "result": -2.75, "unit": "%"}]}, {"smiles": "CC(C)c1nn(C)cc1CNC1CCOc2ccccc21", "note": "(stereo not given)", "values": [{"measurement": "cytotoxicity at 10 µM", "result": 0.923, "unit": "%"}]}, {"smiles": "Cc1ccc(CN2CCC3(CC2)C(=O)N(C)c2ccccc23)s1", "values": [{"measurement": "cytotoxicity at 10 µM", "result": -5.68, "unit": "%"}]}, {"smiles": "O=C(NCCc1ccncc1)[C@@H]1CC[C@@H]2[C@@H](CCN2Cc2ccco2)O1", "values": [{"measurement": "cytotoxicity at 10 µM", "result": 1.15, "unit": "%"}]}, {"smiles": "CC(C)NC(=O)[C@@H]1CC[C@@H]2[C@@H](CCN2Cc2ccc3ccccc3n2)O1", "values": [{"measurement": "cytotoxicity at 10 µM", "result": 3.98, "unit": "%"}]}, {"smiles": "CC(C)COC1CC2(CCN(Cc3nccn3C)CC2)C1", "values": [{"measurement": "cytotoxicity at 10 µM", "result": -158, "unit": "%"}]}, {"smiles": "Cc1ncccc1NC(=O)[C@H]1C[C@@H]2CCN(Cc3nccs3)C[C@@H]2O1", "values": [{"measurement": "cytotoxicity at 10 µM", "result": 0.976, "unit": "%"}]}, {"smiles": "c1coc(CN2CCOC3(COCCN(Cc4ccncc4)C3)C2)c1", "note": "(stereo not given)", "values": [{"measurement": "cytotoxicity at 10 µM", "result": 4.03, "unit": "%"}]}, {"smiles": "CS(=O)(=O)N1C[C@H]2CC[C@@H](C1)N(C/C=C/c1ccc(F)cc1)C2", "values": [{"measurement": "cytotoxicity at 10 µM", "result": -15.5, "unit": "%"}]}, {"smiles": "CCn1[nH]c(C)c2c(C(F)(F)F)cc(=O)nc1-2", "values": [{"measurement": "cytotoxicity at 10 µM", "result": -1.26, "unit": "%"}]}]}
